Values after ≈ are worked out from the molar mass of the structure shown. Active and inactive are the calls of the source. The calls are words filed in the database; no cut-off is given here.
How the values were obtained:
dengue virus type 2 [1] = assay: Antiviral activity against DENV-2 New guinea infected in African green monkey Vero cells assessed as reduction in plaque formation administered post viral infection after 8 days by crystal violet staining technique; assay type: functional, organism-based; settings: 192 h
Summary of the method: (§1)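 Plaque reduction on Vero monolayers (2.5 × 10^4 cells/well) infected with 100 PFU/well. Pre-infection arm: virus–compound mixture added for 1 h at 37 °C, PBS wash, then CMC overlay. Post-infection arm: virus adsorbed 1 h, washed, then compound given in CMC. CMC was 1% for HHV-1, 0.75% for HHV-2 and 2% for DENV-2. Plates ran 72 h (HHV) or 8 days (DENV-2) before crystal violet staining. EC50 came from linear regression over ≥4 dilutions in quadruplicate.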

dengue virus type 2 [2] = assay: Antiviral activity against DENV-2 New guinea infected in African green monkey Vero cells assessed as maximal non toxic concentration causing inhibition of virus-induced cytopathic effect after 3 days by crystal violet staining based inverted microscopic analysis; assay type: functional
dengue virus type 2 [3] = assay: Antiviral activity against DENV-2 New guinea infected in African green monkey Vero cells assessed as inhibition of virus-induced cytopathic effect after 3 days by crystal violet staining based inverted microscopic analysis relative to control; assay type: functional, organism-based
[4] = Selectivity index, ratio of IC50 for African green monkey vero cells to EC50 for HHV-2 compound administered post viral infection
Summary of the method: (§2)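 Antiviral SI calculated as Vero IC50 divided by the post-infection plaque-reduction EC50 for each virus on Vero cells.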

Vero [5] = assay: Cytotoxicity against African green monkey Vero cells assessed as cell growth inhibition after 48 hrs by MTT assay; assay type: cell-based; settings: Chlorocebus sabaeus
Summary of the method: (§3)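 MTT assay. Vero and HeLa cells plated at 2.0 × 10^4/well and preincubated 24 h; Jurkat and U937 plated at 3.0 × 10^4/well. Compounds were applied 48 h at 37 °C, 5% CO2, with 0.05% DMSO. Absorbance read at 570 nm and IC50 taken by linear regression. Values are the geometric mean of two experiments in quadruplicate.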

HeLa [6] = assay: Cytotoxicity against human HeLa cells assessed as cell growth inhibition after 48 hrs by MTT assay; assay type: functional, cell-based; summary of the method: as §3
Aspergillus fumigatus = assay: Antifungal activity against Aspergillus fumigatus ATCC 204305 assessed as microbial growth inhibition by microdilution assay; assay type: functional, organism-based
Summary of the method: (§4)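 Broth microdilution under CLSI M38-A with modifications, in duplicate, at final compound concentrations of 50–3.125 μg/mL. […] Values are the geometric mean of duplicate tests in three assays. Assay DMSO was 0.05%.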

Candida parapsilosis = assay: Antifungal activity against Candida parapsilosis ATCC 22019 assessed as microbial growth inhibition after 24 hrs by microdilution assay; assay type: functional, organism-based
Summary of the method: (§5)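 Yeast microdilution by the AFST-EUCAST method at an inoculum of 1–5 × 10^5 CFU/mL, final compound concentrations 50–3.125 μg/mL, in duplicate. MIC is the lowest concentration giving 90% growth reduction after 24 h at 35 °C. Untreated inoculum served as negative control. Values are the geometric mean of duplicate tests in three assays.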

Aspergillus flavus = assay: Antifungal activity against Aspergillus flavus ATCC 204304 assessed as microbial growth inhibition by microdilution assay; assay type: functional, organism-based; summary of the method: as §4
Trichophyton rubrum = assay: Antifungal activity against Trichophyton rubrum ATCC 28188 assessed as microbial growth inhibition after 6 days by microdilution assay; assay type: functional; settings: ATCC 28188, 144 h; summary of the method: as §4
[7] = Selectivity index, ratio of IC50 for African green monkey vero cells to EC50 for DENV-2 compound administered post viral infection; summary of the method: as §2
Aspergillus terreus = assay: Antifungal activity against Aspergillus terreus CDC 317 assessed as microbial growth inhibition by microdilution assay; assay type: functional, organism-based; summary of the method: as §4
[8] = Cytotoxicity against human U937 cells assessed as cell growth inhibition after 48 hrs by MTT assay; assay type: functional, cell-based; settings: U-937, 48 h; summary of the method: as §3
Jurkat [9] = assay: Cytotoxicity against human Jurkat cells assessed as cell growth inhibition after 48 hrs by MTT assay; assay type: functional, cell-based; summary of the method: as §3
Human alphaherpesvirus 2 [10] = assay: Antiviral activity against HHV-2 VR-734-G infected in African green monkey Vero cells assessed as reduction in plaque formation administered simultaneously with virus for 1 hr measured after 72 hrs by crystal violet staining technique; assay type: functional, organism-based; summary of the method: as §1
Human alphaherpesvirus 2 [11] = assay: Antiviral activity against HHV-2 VR-734-G infected in African green monkey Vero cells assessed as reduction in plaque formation administered post viral infection after 72 hrs by crystal violet staining technique; assay type: functional, organism-based; settings: Human alphaherpesvirus 2, VR-734-G; summary of the method: as §1
Candida tropicalis = assay: Antifungal activity against Candida tropicalis ATCC 200956 assessed as microbial growth inhibition after 24 hrs by microdilution assay; assay type: functional, organism-based; summary of the method: as §5
Human alphaherpesvirus 1 [12] = assay: Antiviral activity against HHV1 CDC Atlanta infected in African green monkey Vero cells assessed as reduction of viral titer at maximal non-toxic concentration after 48 hrs by crystal violet staining assay relative to control; assay type: functional
Summary of the method: (§6)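 End-point titration on Vero monolayers (2.0 × 10^4 cells/well, ≥80% confluent) with 10 TCID50 virus. Virus–compound mixtures (6.25–50 μg/mL) in DMEM/2% FBS with CMC (1% for HHV-1, 0.5% for HHV-2) were held 15 min at room temperature. Incubation was 48 h (HHV-1) or 72 h (HHV-2) at 37 °C, then formaldehyde/crystal violet staining and plaque counting. Read-out is the viral titer reduction factor. Two experiments in quadruplicate.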

Jurkat [13] = assay: Selectivity index, ratio of IC50 for African green monkey Vero cells to IC50 for human Jurkat cells; assay type: functional
Summary of the method: (§7)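 SI calculated as Vero IC50 divided by HeLa, Jurkat or U937 IC50, all from the 48 h MTT assay.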

Candida albicans = assay: Antifungal activity against Candida albicans […] assessed as microbial growth inhibition after 24 hrs by microdilution assay; assay type: functional, organism-based; summary of the method: as §5
HeLa [14] = assay: Selectivity index, ratio of IC50 for African green monkey Vero cells to IC50 for human HeLa cells; assay type: functional; summary of the method: as §7
Vero [15] = assay: Selectivity index, ratio of IC50 for African green monkey Vero cells to IC50 for human U937 cells; assay type: functional; summary of the method: as §7
Fusarium oxysporum = assay: Antifungal activity against Fusarium oxysporum ATCC 48112 assessed as microbial growth inhibition after 48 hrs by microdilution assay; assay type: functional, organism-based; summary of the method: as §4
Human alphaherpesvirus 2 [16] = assay: Antiviral activity against HHV-2 VR-734-G infected in African green monkey Vero cells assessed as viral plaque size reduction at 20.8 uM after 72 hrs by crystal violet staining based inverted microscopic analysis relative to control; assay type: functional; design: scale not given: the % may be the effect or the level left
Summary of the method: (§8)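 Vero cells (2.5 × 10^4/well) infected with 100 PFU/well, with compound in CMC added 2 h after infection. Incubation was 72 h for HHV strains and 8 days for DENV-2, then formaldehyde/crystal violet staining. Twenty plaques per concentration per well were imaged and their areas […] measured against mock-treated controls. Two experiments in duplicate.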

Vero [17] = assay: Cytotoxicity against African green monkey Vero cells assessed as inhibition of cell proliferation after 8 days; assay type: cell-based; settings: Chlorocebus sabaeus, 192 h
Human alphaherpesvirus 1 [18] = assay: Antiviral activity against HHV-1 CDC Atlanta infected in African green monkey Vero cells assessed as maximal non toxic concentration causing reduction of viral titer after 48 hrs by crystal violet staining assay; assay type: functional; summary of the method: as §6
Human alphaherpesvirus 2 [19] = assay: Antiviral activity against HHV-2 VR-734-G infected in African green monkey Vero cells assessed as reduction of viral titer at maximal non-toxic concentration after 72 hrs by crystal violet staining assay relative to control; assay type: functional; summary of the method: as §6
Human alphaherpesvirus 1 [20] = assay: Antiviral activity against HHV-1 CDC Atlanta infected in African green monkey Vero cells assessed as reduction in plaque formation administered simultaneously with virus for 1 hr measured after 72 hrs by crystal violet staining technique; assay type: functional, organism-based; summary of the method: as §1
Vero [21] = assay: Cytotoxicity against African green monkey Vero cells assessed as inhibition of cell proliferation after 72 hrs; assay type: cell-based; settings: Chlorocebus sabaeus
[22] = test system: Trichophyton mentagrophytes; assay: Antifungal activity against Trichophyton mentagrophytes ATCC 24198 assessed as microbial growth inhibition after 6 days by microdilution assay; assay type: functional; settings: ATCC 24198, 144 h; summary of the method: as §4
dengue virus type 2 [23] = assay: Antiviral activity against DENV-2 New guinea infected in African green monkey Vero cells assessed as reduction in plaque formation administered simultaneously with virus for 1 hr measured after 8 days by crystal violet staining technique; assay type: functional, organism-based; summary of the method: as §1
Human alphaherpesvirus 1 [24] = assay: Antiviral activity against HHV-1 CDC Atlanta infected in African green monkey Vero cells assessed as reduction in plaque formation administered post viral infection after 72 hrs by crystal violet staining technique; assay type: functional, organism-based; summary of the method: as §1
[25] = Selectivity index, ratio of IC50 for African green monkey vero cells to EC50 for HHV-1 compound administered post viral infection; summary of the method: as §2
Human alphaherpesvirus 2 [26] = assay: Antiviral activity against HHV-2 VR-734-G infected in African green monkey Vero cells assessed as maximal non toxic concentration causing reduction of viral titer after 72 hrs by crystal violet staining assay; assay type: functional; summary of the method: as §6
dengue virus type 2 [27] = assay: Antiviral activity against DENV-2 New guinea infected in African green monkey Vero cells assessed as viral plaque size reduction at 3.6 uM after 8 days by crystal violet staining based inverted microscopic analysis relative to control; assay type: functional; design: scale not given: the % may be the effect or the level left; summary of the method: as §8
Human alphaherpesvirus 1 [28] = assay: Antiviral activity against acyclovir-resistant HHV-1 29R infected in African green monkey Vero cells assessed as viral plaque size reduction at 29 uM after 72 hrs by crystal violet staining based inverted microscopic analysis relative to control; assay type: functional; design: scale not given: the % may be the effect or the level left; summary of the method: as §8
Human alphaherpesvirus 1 [29] = assay: Antiviral activity against HHV-1 CDC Atlanta infected in African green monkey Vero cells assessed as viral plaque size reduction at 29 uM after 72 hrs by crystal violet staining based inverted microscopic analysis relative to control; assay type: functional; design: scale not given: the % may be the effect or the level left; summary of the method: as §8

| Structure (SMILES) | EC50 (dengue virus type 2 [1]) [µM] | Activity (dengue virus type 2 [3]) | Ratio IC50/EC50 [4] | IC50 (HeLa [6]) [µM] | Activity (Aspergillus fumigatus) | Activity (Candida parapsilosis) | Activity (Aspergillus flavus) | Ratio IC50/EC50 [7] | Activity (Aspergillus terreus) | IC50 [8] [µM] | IC50 (Jurkat [9]) [µM] | EC50 (Human alphaherpesvirus 2 [10]) | EC50 (Human alphaherpesvirus 2 [11]) [µM] | Activity (Candida tropicalis) | fold change (FC) (Human alphaherpesvirus 1 [12]) | Activity (Candida albicans) | Activity (Fusarium oxysporum) | IC50 (Vero [17]) [µM] | MNTD (Human alphaherpesvirus 1 [18]) | fold change (FC) (Human alphaherpesvirus 2 [19]) | other results |
| --- | --- | --- | --- | --- | --- | --- | --- | --- | --- | --- | --- | --- | --- | --- | --- | --- | --- | --- | --- | --- | --- |
| NC(=O)c1ncn([C@@H]2O[C@H](CO)[C@@H](O)[C@H]2O)n1 [RIBAVIRIN] | 13.5 | Active | – | – | – | – | – | – | – | – | – | – | – | – | – | – | – | – | – | – | MNTD (dengue virus type 2 [2]): 123 µM |
| CC(C)c1cc2c(cc1O)[C@@]1(C)CCC[C@@](C)(C=O)[C@@H]1CC2 [18-OXOFERRUGINOL] | 5 | Active | 5.9 | 60 | inactive | inactive | inactive | 10.4 | inactive | 33.2 | 21.6 | Not Active | 16.6 | inactive | inactive | inactive | inactive | 52.2 | inactive | 1000 | IC50 (Vero [5]): 90.8 µM; MIC80 (Trichophyton rubrum): 41.7 µM (≈ 12.5 µg/mL); Ratio IC50 (Jurkat [13]): 4.2; Ratio IC50 (HeLa [14]): 1.5; Ratio IC50 (Vero [15]): 2.7; Activity (Human alphaherpesvirus 2 [16]): 68.2%; EC50 (Human alphaherpesvirus 1 [20]): Not Active; IC50 (Vero [21]): 97.8 µM; MIC80 [22]: 83.3 µM (≈ 25 µg/mL); EC50 (dengue virus type 2 [23]): Not Active; EC50 (Human alphaherpesvirus 1 [24]; Human alphaherpesvirus 1, CDC Atlanta, Vero, 72 h, read-out: EC50): 19.6 µM; Ratio IC50/EC50 [25]: 4.9; MNTD (Human alphaherpesvirus 2 [26]): 41.7 µM |
| CC(C)c1cc2c(cc1O)[C@@]1(C)CCC[C@@](C)(CN3C(=O)c4ccccc4C3=O)[C@@H]1CC2 | 1.4 | Active | 10 | > 50 | inactive | inactive | inactive | 57.7 | inactive | > 50 | > 50 | Not Active | 19.2 | inactive | 100 | inactive | inactive | 80.8 | 14.5 µM | 1000 | Activity (dengue virus type 2 [27]): 77.9%; Activity (Human alphaherpesvirus 1 [28]): 87.1%; Activity (Human alphaherpesvirus 1 [29]): 93.7%; EC50 (Human alphaherpesvirus 1 [20]): Not Active; IC50 (Vero [21]): 191 µM; EC50 (dengue virus type 2 [23]): Not Active; EC50 (Human alphaherpesvirus 1 [24]; vero): Not Active; MNTD (Human alphaherpesvirus 2 [26]): 29 µM |

Source: ChEMBL document CHEMBL3758103, “Anti-herpetic and anti-dengue activity of abietane ferruginol analogues synthesized from (+)-dehydroabietylamine” (Eur J Med Chem, 2016)
